Laboratory results from ChEMBL document CHEMBL1125107, “Cephalosporin 3'-quinolone esters with a dual mode of action” (J Med Chem, 1990).
In brackets after ≈: the same amount, converted by molar mass.

Experiments:
[1] = tested on: Enterococcus faecalis; assay: In vitro antibacterial activity was determined against Enterococcus faecalis ATCC 29212; format: functional
Summary of the method: (§1)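 MIC by serial 2-fold dilution in Mueller-Hinton broth; results given as minimum inhibitory concentrations (nmol/mL).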

[2] = tested on: Pseudomonas aeruginosa; assay: In vitro antibacterial activity was determined against Pseudomonas aeruginosa 18S/H (Class Id beta-lactamase overproducer); format: functional
Summary of the method: (§2)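 Broth MIC determination: serial 2-fold dilutions in Mueller-Hinton broth by standard methodology; the lowest concentration inhibiting growth is reported as the MIC, in nmol/mL.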

[3] = tested on: Enterobacter cloacae; assay: In vitro antibacterial activity was determined against Enterobacter cloacae P99 (Class Ia beta-lactamase overproducer); format: functional; summary of the method: as §1
[4] = tested on: Escherichia coli; assay: In vitro antibacterial activity was determined against Escherichia coli DC-O; format: functional; summary of the method: as §1
[5] = tested on: Escherichia coli; assay: In vitro antibacterial activity was determined against Escherichia coli TEM-1 (TEM-1 (class IIIa) beta-lactamase producer); format: functional; summary of the method: as §1
[6] = tested on: Proteus vulgaris; assay: In vitro antibacterial activity was determined against Proteus vulgaris 1028 BC (Class Ic beta-lactamase overproducer); format: functional; summary of the method: as §1
[7] = tested on: Staphylococcus aureus; assay: In vitro antibacterial activity was determined against Staphylococcus aureus 95 (Methicillin-resistant, high-level beta-lactamase producer); format: functional
Summary of the method: (§3)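 Serial 2-fold broth dilution in Mueller-Hinton broth, run by standard methodology; read-out is the minimum inhibitory concentration (MIC).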

[8] = tested on: Escherichia coli; assay: In vivo effective dose against mice infected with Escherichia coli 257; format: functional
Summary of the method: (§4)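 Mouse protection test against systemic infection, run by literature procedures; the compound was given subcutaneously, and the effective dose (ED50, mg/kg) was determined.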

[9] = tested on: Serratia marcescens; assay: In vitro antibacterial activity was determined against Serratia marcescens 1071; format: functional; summary of the method: as §2
[10] = tested on: Streptococcus pyogenes; assay: In vivo effective dose against mice infected with streptococcus pyogenes 4; format: functional; summary of the method: as §4
[11] = tested on: Staphylococcus aureus; assay: In vitro antibacterial activity was determined against Staphylococcus aureus ATCC 29213 (inducible, low level beta-lactamase producer); format: functional; summary of the method: as §3
[12] = tested on: Streptococcus pyogenes; assay: In vitro antibacterial activity was determined against Streptococcus pyogenes 4; format: functional; summary of the method: as §2
[13] = tested on: Streptococcus pneumoniae; assay: (§5) In vitro antibacterial activity was determined against Streptococcus pneumoniae 6301; format: functional; summary of the method: as §2
[14] = tested on: Pseudomonas aeruginosa; assay: In vitro antibacterial activity was determined against Pseudomonas aeruginosa ATCC 27853; format: functional; summary of the method: as §2
[15] = tested on: Micrococcus luteus; assay: In vitro antibacterial activity was determined against Micrococcus luteus PCI; format: functional; summary of the method: as §1
[16] = tested on: Staphylococcus aureus; assay: In vitro antibacterial activity was determined against Staphylococcus aureus 1059B ( inducible, high level beta-lactamase producer); format: functional; summary of the method: as §2
[17] = tested on: Citrobacter freundii; assay: In vitro antibacterial activity was determined against Citrobacter freundii BS-16; format: functional; summary of the method: as §1
[18] = tested on: Proteus mirabilis; assay: In vitro antibacterial activity was determined against Proteus mirabilis 90; format: functional; summary of the method: as §1
[19] = tested on: Streptococcus pneumoniae; assay: as §5; format: functional; summary of the method: as §2; remark: listed apart in the source
[20] = tested on: Staphylococcus aureus; assay: Minimum inhibitory concentration against Staphylococcus aureus 95 (Methicillin-resistant, high-level beta-lactamase producer); format: functional; summary of the method: as §3
[21] = tested on: Escherichia coli; assay: Evaluated for the minimum inhibitory concentration against Escherichia coli UB 1005; format: functional; summary of the method: as §1
[22] = tested on: Streptococcus pneumoniae; assay: Minimum inhibitory concentration against Streptococcus pneumoniae 6301; format: functional; summary of the method: as §2
[23] = tested on: Streptococcus pyogenes; assay: Minimum inhibitory concentration against Streptococcus pyogenes 4; format: functional; summary of the method: as §2
[24] = tested on: Proteus vulgaris; assay: Evaluated for the minimum inhibitory concentration against Proteus vulgaris 1028 BC ( Class Ic beta-lactamase overproducer); format: functional; summary of the method: as §1
[25] = tested on: Pseudomonas aeruginosa; assay: Evaluated for the minimum inhibitory concentration against Pseudomonas aeruginosa 18S/H ( Class Id beta-lactamase overproducer); format: functional; summary of the method: as §1
[26] = tested on: Pseudomonas aeruginosa; assay: Minimum inhibitory concentration against Pseudomonas aeruginosa ATCC 27853; format: functional; summary of the method: as §2
[27] = tested on: Staphylococcus aureus; assay: In vitro antibacterial activity was determined against Staphylococcus aureus 1059B (inducible, high level beta-lactamase producer); format: functional; summary of the method: as §3
[28] = tested on: Proteus vulgaris; assay: In vitro antibacterial activity was determined against Proteus vulgaris 1028BC (Class Ic beta-lactamase overproducer; format: functional; summary of the method: as §1
[29] = tested on: Streptococcus pneumoniae; assay: Evaluated for in Vitro activity against Streptococcus pneumoniae 6301; format: functional; details: read-out: MIC; summary of the method: as §1
[30] = Evaluated for its stability in rat serum at 37 degrees Celsius as determined by HPLC analysis; format: ADME, organism-based
Summary of the method: (§6)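 Compound solutions incubated at 37 °C, sampled at intervals; remaining starting material quantified by HPLC on PRP-1 column, UV 286 nm, mobile phase 0.01 M tetradecyltrimethylammonium bromide in 60% 0.067 M pH 7.4 phosphate buffer/40% acetonitrile; half-life reported.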

[31] = Evaluated for its stability in phosphate buffer, pH 6.5 at 37 degrees Celsius as determined by HPLC analysis; format: physicochemical; summary of the method: as §6
[32] = Evaluated for its stability in monkey serum at 37 degrees Celsius as determined by HPLC analysis; format: ADME, cell-free; details: simiiformes; summary of the method: as §6
[33] = tested on: Streptococcus pyogenes; assay: Evaluated for the in vivo activity in mice against streptococcus pyogenes 4; format: functional
[34] = tested on: Micrococcus luteus; assay: Evaluated for in Vitro activity against Micrococcus luteus PCI; format: functional; details: read-out: MIC; summary of the method: as §1
[35] = Evaluated for its stability in dog serum at 37 degrees Celsius as determined by HPLC analysis; format: ADME, organism-based, Canis lupus familiaris; summary of the method: as §6
[36] = tested on: Escherichia coli; assay: Evaluated for in Vitro activity against Escherichia coli DC-O; format: functional; details: read-out: MIC; summary of the method: as §1
[37] = Evaluated for its stability in phosphate buffer, pH 7.4 at 37 degrees Celsius as determined by HPLC analysis; format: physicochemical; summary of the method: as §6
[38] = Evaluated for its stability in Mueller-Hinton broth at 37 degrees Celsius as determined by HPLC analysis; format: physicochemical; summary of the method: as §6
[39] = tested on: Escherichia coli; assay: Evaluated for the in vivo activity in mice against Escherichia coli 257; format: functional
[40] = Evaluated for its stability in rat blood at 37 degrees Celsius as determined by HPLC analysis; format: ADME, organism-based; summary of the method: as §6
[41] = Evaluated for its stability in human serum at 37 degrees Celsius as determined by HPLC analysis; format: ADME, organism-based; summary of the method: as §6
[42] = tested on: Proteus vulgaris; assay: Minimum inhibitory concentration against Proteus vulgaris 1028 BC (Class Ic beta-lactamase overproducer); format: functional; summary of the method: as §2
[43] = Evaluated for its stability in dog blood at 37 degrees Celsius as determined by HPLC analysis; format: ADME, organism-based, Canis lupus familiaris; summary of the method: as §6

| SMILES | MIC [1] [µg/mL] | MIC [2] [µg/mL] | MIC [3] [µg/mL] | MIC [5] [µg/mL] | MIC [7] [µg/mL] | MIC [9] [µg/mL] | MIC [11] [µg/mL] | MIC [12] [µg/mL] | MIC [17] [µg/mL] | MIC [18] [µg/mL] | MIC [19] [µg/mL] | MIC [20] [µg/mL] | MIC [21] [µg/mL] | MIC [22] [µg/mL] | MIC [23] [µg/mL] | MIC [25] [µg/mL] | MIC [26] [µg/mL] | also measured |
| --- | --- | --- | --- | --- | --- | --- | --- | --- | --- | --- | --- | --- | --- | --- | --- | --- | --- | --- |
| CN1CCN(c2c(F)cc3c(=O)c(C(=O)O)cn(CCF)c3c2F)CC1 [FLEROXACIN] | 4 (≈ 10.8 µM) | 2 (≈ 5.42 µM) | 0.125 (≈ 0.338 µM) | 0.125 (≈ 0.338 µM) | 0.5 (≈ 1.35 µM) | 0.25 (≈ 0.677 µM) | 0.5 (≈ 1.35 µM) | 1 (≈ 2.71 µM) | 1 (≈ 2.71 µM) | 0.5 (≈ 1.35 µM) | 4 (≈ 10.8 µM) | – | – | – | – | – | – | MIC [4]: 1.19 µM (≈ 0.44 µg/mL); MIC [6]: 0.25 µg/mL (≈ 0.677 µM); ED50 [8]: 0.4 mg/kg; ED50 [10]: 183 mg/kg; MIC [13]: 9.53 µM (≈ 3.52 µg/mL); MIC [14]: 4 µg/mL (≈ 10.8 µM); MIC [15]: 38.2 µM (≈ 14.1 µg/mL); MIC [16]: 0.5 µg/mL (≈ 1.35 µM) |
| CCn1cc(C(=O)OCC2=C(C(=O)O)N3C(=O)[C@@H](NC(=O)/C(=N/OC)c4csc(N)n4)C3SC2)c(=O)c2cc(F)c(N3CCCC3)cc21 (stereo not given in full) | – | – | – | – | – | – | – | – | – | – | – | 0.5 (≈ 0.715 µM) | 0.5 (≈ 0.715 µM) | < 0.008 | 1 (≈ 1.43 µM) | 32 (≈ 45.7 µM) | > 128 | MIC [24]: 4 µg/mL (≈ 5.72 µM) |
| CCn1cc(C(=O)O)c(=O)c2cc(F)c(N3CCSCC3)cc21 | 1 (≈ 2.97 µM) | 1 (≈ 2.97 µM) | 0.125 (≈ 0.372 µM) | 0.5 (≈ 1.49 µM) | 0.063 (≈ 0.187 µM) | 0.25 (≈ 0.743 µM) | 0.063 (≈ 0.187 µM) | 8 (≈ 23.8 µM) | 16 (≈ 47.6 µM) | 16 (≈ 47.6 µM) | 16 (≈ 47.6 µM) | – | – | – | – | – | – | MIC [27]: 0.125 µg/mL (≈ 0.372 µM); MIC [28]: 0.5 µg/mL (≈ 1.49 µM) |
| CO/N=C(/C(=O)N[C@@H]1C(=O)N2C(C(=O)O)=C(COC(=O)c3cn(CCF)c4c(F)c(N5CCN(C)CC5)c(F)cc4c3=O)CSC12)c1csc(N)n1 (stereo not given in full) | – | – | – | – | – | – | – | – | – | – | – | 2 (≈ 2.62 µM) | 0.12 (≈ 0.157 µM) | < 0.008 | 0.031 (≈ 0.0405 µM) | 4 (≈ 5.23 µM) | 8 (≈ 10.5 µM) | MIC [29]: 0.0187 µM (≈ 0.0143 µg/mL); half-life [30]: 4.5 h; half-life [31]: 6.9 h; half-life [32]: 5.7 h; ED50 [33]: 8.8 mg/kg; MIC [34]: 0.0746 µM (≈ 0.0571 µg/mL); half-life [35]: 3.9 h; MIC [36]: 0.299 µM (≈ 0.229 µg/mL); half-life [37]: 3 h; half-life [38]: 3.4 h; ED50 [39]: 1.8 mg/kg; half-life [40]: 5.8 h; half-life [41]: 6.3 h; MIC [42]: 0.25 µg/mL (≈ 0.327 µM); half-life [43]: 3.4 h |
